{"data": "Experimental data pooled from the literature", "target": "Citron Rho-interacting kinase (CIT, Homo sapiens, UniProt O14578)"}
{"SMILES": "CN1CCN(C(=O)c2ccc(NC(=O)Nc3ccc(N(C)c4ccnc(Nc5ccc(CS(C)(=O)=O)cc5)n4)cc3)cc2)CC1", "test": "binding, competition with immobilised ligand", "setting": "1 µM", "measurement": "remaining binding", "value": "79%"}
{"SMILES": "CC#CC(=O)N1CCC[C@H]1c1nc(-c2ccc(C(=O)Nc3ccccn3)cc2)c2c(N)nccn12", "test": "enzyme activity, inhibitor", "setting": "1 µM", "measurement": "inhibition", "value": "1%"}
{"SMILES": "CCCCC(=O)Nc1ccc(-c2ccc3ncn(CCC)c(=O)c3c2)cn1", "test": "binding, competition with immobilised ligand", "setting": "0.5 µM", "measurement": "remaining binding", "value": "83%"}
{"SMILES": "C1=C/COCc2cc(ccc2OCCN2CCCC2)Nc2nccc(n2)-c2cccc(c2)COC/1", "test": "cell-free assay", "setting": "0.1 µM", "measurement": "remaining signal", "value": "72%"}
{"SMILES": "Cc1ccc(NC(=O)c2ccnc(C(F)(F)F)c2)cc1-c1cc(OCCO)nc(N2CCOCC2)c1", "test": "binding, competition with immobilised ligand", "setting": "1 µM", "measurement": "remaining binding", "value": "96%"}
{"SMILES": "CC(C)S(=O)(=O)c1ccc2nccc(Nc3ccc4sc(C5CCCC5)nc4c3)c2c1", "test": "enzyme activity, inhibitor", "setting": "1 µM", "measurement": "activity vs control", "value": "113%"}
{"SMILES": "COc1ccc2oc(-c3ccc4nc(N)oc4c3)c/c(=N\\c3ccccc3NC(=O)CCN)c2c1", "test": "binding", "setting": "1 µM", "measurement": "remaining binding", "value": "92%"}
{"SMILES": "CO[C@@H]1[C@H](N(C)C(=O)c2ccccc2)C[C@H]2O[C@]1(C)n1c3ccccc3c3c4c(c5c6ccccc6n2c5c31)C(=O)NC4", "test": "enzyme activity, inhibitor", "setting": "1 µM", "measurement": "inhibition", "value": "0%"}
